# From PubChem
# Hits are enriched below; roughly 7.2% of the tested compounds scored in any of these assays.
# Ecoli WT expand: growth inhibitors of E. coli BW25113 wild type; OD600 absorbance; 0.15% of 98,000 active; AID 710; growth inhibition, % at 100 µM;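 active = growth inhibition above about 50% at one test dose, limit read from the data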;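 also: growth measured after 20 h incubation at 37 °C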
# PostGolgi ctrl: yeast control strain growth, post-Golgi counter-screen. efflux-deficient yeast background strain, growth absorbance A615, 16 h. inhibition, % at 10 µM. 5% of 98,000 active
# PostGolgi yeast: growth inhibition of a yeast mutant, post-Golgi transport screen; post-Golgi transport phenotypic cell assay; inhibition, % at 10 µM; 0.9% of 98,000 active; AID 739;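 also: yeast cells grown in 1536-well plates; yeast grown about 18 h at 30C before absorbance read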
# PLAP act: activators of human placental alkaline phosphatase | purified PLAP enzyme, luminescent substrate read-out; stronger effect = higher value | activation fold at 20 µM | 1.2% of 96,000 active | AID 696; in the data active = activation fold above about 2
# Target sequence (P05187 whole entry, looked up): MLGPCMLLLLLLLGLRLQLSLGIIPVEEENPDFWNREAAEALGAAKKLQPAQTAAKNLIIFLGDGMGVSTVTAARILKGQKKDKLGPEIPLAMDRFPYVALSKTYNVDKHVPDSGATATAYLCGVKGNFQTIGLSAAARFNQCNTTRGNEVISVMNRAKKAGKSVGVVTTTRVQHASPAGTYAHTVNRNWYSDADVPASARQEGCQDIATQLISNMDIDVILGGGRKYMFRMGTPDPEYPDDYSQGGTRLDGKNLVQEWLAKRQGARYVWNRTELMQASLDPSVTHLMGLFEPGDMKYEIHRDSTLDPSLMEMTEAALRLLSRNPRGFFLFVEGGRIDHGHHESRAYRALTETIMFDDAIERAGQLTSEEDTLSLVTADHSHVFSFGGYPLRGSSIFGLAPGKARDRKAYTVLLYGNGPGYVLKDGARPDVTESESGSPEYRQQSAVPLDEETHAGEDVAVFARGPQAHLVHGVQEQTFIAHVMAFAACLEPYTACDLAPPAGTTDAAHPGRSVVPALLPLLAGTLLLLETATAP
# Ecoli tolC: E. coli tolC mutant growth inhibition; growth inhibition, % at 10 µM (by protocol); E. coli BW25113 tolC mutant growth, OD615; 2.2% of 65,000 active;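 active = growth inhibition at or above a cutoff equal to the mean over every tested compound plus 3 SD, cut at about 60% in these data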;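 also: growth measured after 20 h incubation at 37 °C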
#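 System: E. coli ΔtolC::kan strain BW25113; Buffer or medium: LB broth supplemented with 50 µg/mL kanamycin; Compound: 10 µM final, single dose; Incubation: bacterial growth with compound for 20 h at 37 °C; Signal: A615 absorbance measurement; Evaluation: growth inhibition in percent.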
# Numbers stand for hits; - = inactive; . = no result given. Rule as the data show it, unless noted: active = inhibition above about 30%; inactive = the rest.
SMILES,Ecoli WT expand,PostGolgi ctrl,PostGolgi yeast,PLAP act,Ecoli tolC
COc1ccc2cnn(-c3ccccc3)c(=O)c2c1OC,-,-,-,-,-
Cc1cc(NC(=O)CN2CCN(Cc3ccccc3)CC2)nc2c1c(=O)oc1ccccc12,.,.,.,.,-
Cc1ccc(OCC(O)Cn2c3ccccc3c3ccccc32)cc1 (centres undefined),-,40.6,-,-,.
O=C(c1cnccn1)N(c1ccccc1)C1(C(=O)NC2CCCCC2)CCCCC1,-,33,-,-,-
COc1cccc(OC)c1C(=O)OCC(=O)Nc1ccc(OC(F)(F)F)cc1,-,-,-,-,.
O=C(Cc1c(O)c2ccccc2[nH]c1=O)N(Cc1ccccc1)Cc1ccccc1,-,-,36.2,-,.
Cc1ccc(Sc2c(C=O)c3ccccc3n2C)cc1,-,45,-,-,.
Clc1ccc(-n2ncc3c(NCc4ccccn4)ncnc32)cc1,-,32,-,.,-
CCOc1ccc(Cl)cc1S(=O)(=O)N1CCN(c2ccc(F)cc2)CC1,-,33,-,-,-
C=C(C)c1cccc(C(C)(C)NC(=O)NCCCn2ccnc2)c1,-,-,-,-,-
CCC(C)(C)n1nnnc1C(c1ccc(C)cc1)N(Cc1ccco1)Cc1cccs1 (centres undefined),-,-,-,-,.
CCc1cc(C(=O)Cc2cnn(-c3ccccc3)c2)c(O)cc1O,-,-,-,-,-
Cc1c(NC(=O)c2cc3ccccc3oc2=O)c(=O)n(-c2ccccc2)n1C,-,-,-,-,.
O=C(OCn1ncc(Br)c(Br)c1=O)c1c(F)cccc1F,-,-,57,-,.
O=C1NC(=O)C2(COC3(CCCC3)OC2)S1,-,35,-,-,-
O=C(CSc1ncn[nH]1)NCCC(c1ccccc1)c1ccccc1,-,-,-,-,.
CN1C(=O)/C(=C\c2ccccc2)Sc2ccc(C(=O)N3CCN(c4ccccn4)CC3)cc21,-,32,-,-,.
CCCn1c(CN2CCN(C(=O)c3ccco3)CC2)nc2c1c(=O)n(C)c(=O)n2C,-,35,-,-,-
CC1(C)CC(NCc2ccc3c(c2)OCO3)CCO1 (centres undefined),-,-,-,-,.
COc1ccccc1NC(=O)N(Cc1ccco1)Cc1cc2ccc(C)c(C)c2[nH]c1=O,-,41,-,-,-
N#CCSc1nc2scc(-c3cccs3)c2c(=O)n1CCc1ccccc1,-,32.0,-,-,-
Oc1ccccc1-c1nc(NCc2ccco2)c2ccccc2n1,-,-,-,-,-
COc1ccc(/C=C/C(=O)NC(=S)NNC(=O)c2cccnc2)cc1OC,-,-,-,2,.
Cc1cc(NC(=O)CSc2c(C)[nH]c3ccccc23)no1,-,30.2,-,-,-
CC(=O)Nc1ccc(OCC(O)CN2CCN(c3cccc(Cl)c3)CC2)cc1 (centres undefined),-,-,-,-,-
SMILES,Ecoli WT expand,PostGolgi ctrl,PostGolgi yeast,PLAP act,Ecoli tolC
Cc1cc(Cl)ccc1OC(C)C(=O)Nc1ccccc1N1CCOCC1 (centres undefined),-,-,-,-,66.1
CCCCCn1c(SCCCC)nc2c1c(=O)[nH]c(=O)n2C,-,32.9,-,-,-
COc1cc2c(C#N)c(N3CCN(c4ccccc4OC)CC3)nc(N)c2c(N)n1,-,36,-,-,-
Cc1ccc(-c2c3c(=O)n(C)c(=O)n(C)c3cn2Cc2cccnc2)cc1,-,-,-,-,-
O=C(c1cccc(F)c1)N1CCN(c2cc(N3CCCCC3)c(F)cc2[N+](=O)[O-])CC1,-,52,-,-,.
COc1ccc(CCNC(=O)NC23CC4CC(CC(C4)C2)C3)cc1,-,-,-,-,.
COc1ccc(NC(=O)CNS(=O)(=O)c2cccc3nonc23)c(OC)c1,-,-,-,-,-
CCS(=O)(=O)NCC(c1cccnc1)N1CCN(c2ccccc2F)CC1 (centres undefined),-,-,-,-,-
COC(=O)N1CCN(c2ccc(Cl)c(Cl)c2)CC1,-,-,-,-,-
O=C(c1cc2nc(-c3ccco3)cc(C(F)(F)F)n2n1)N1CCN(c2ccccc2)CC1,-,-,-,-,71
O=C(COC(=O)c1ccc2c(c1)OCO2)NCc1ccc2c(c1)OCO2,-,-,-,-,.
Cc1cc(C)nc(N/N=C/C(Cl)=C/c2ccccc2)n1,-,-,30.8,-,.
O=C(c1ccco1)N1c2ccccc2Sc2ccccc21,-,32,-,.,-
O=C(Cn1c(N2CCN(c3ccccc3)CC2)nc2ccccc21)c1ccccc1,-,-,-,-,-
